Measured values: ChEMBL document CHEMBL4689842, “EUbOPEN Chemogenomics Library wave 1” (2021)

Tested on: HEK-293T
Assay: Multiplex assay against HEK293T;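 as to Population Tubulin-Different-Phenotype (%): share of the cells with healthy nuclei that show this phenotype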
Format: toxicity, cell-based
Settings: human
How it was run: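 Live cells were stained at seeding with Hoechst33342, BioTracker Green Microtubule Cytoskeleton Dye, MitoTracker Red and Annexin V Alexa Fluor 680, then imaged on a CQ1 microscope at 37°C and 5% CO2 after compound addition. CellPathfinder machine-learning gating split cells into Hoechst high-intensity objects or normal cells. Normal cells were split into healthy, pyknosed or fragmented nuclei, and pyknosed cells into mitotic or apoptotic. Tubulin, mitochondrial-mass and membrane-permeability phenotypes are per cents of healthy-nucleus cells.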

[1] = 12 h, 1 µM, compound concentration 1 uM, replicate 1
[2] = 12 h, 1 µM, compound concentration 1 uM, replicate 2
[3] = 12 h, 10 µM, compound concentration 10 uM, replicate 1
[4] = 12 h, 10 µM, compound concentration 10 uM, replicate 2
[5] = 24 h, 1 µM, compound concentration 1 uM, replicate 1
[6] = 24 h, 1 µM, compound concentration 1 uM, replicate 2
[7] = 24 h, 10 µM, compound concentration 10 uM, replicate 1
[8] = 24 h, 10 µM, compound concentration 10 uM, replicate 2
[9] = 48 h, 1 µM, compound concentration 1 uM, replicate 1
[10] = 48 h, 1 µM, compound concentration 1 uM, replicate 2
[11] = 48 h, 10 µM, compound concentration 10 uM, replicate 1
[12] = 48 h, 10 µM, compound concentration 10 uM, replicate 2

Question: Cc1c[nH]c2nccc(Oc3c(F)cc(Nc4cc(Cl)nc(N)n4)cc3F)c12 [BAY-549] was tested. Which “Population Apoptotic (%)” value [1] did it give?
Answer: 37%

Question: And the “Population Fragmented Nuclei (%)” value [1]?
Answer: 15%

Question: And the “Population Healthy Nuclei (%)” value [1]?
Answer: 32%

Question: What about the “Population Hoechst High Intensity Objects (%)” value [1] of the same molecule?
Answer: 12%

Question: And the “Population Membrane Permeable-Phenotype (%)” value [1]?
Answer: 0%

Question: And the “Population Mitochondria Different-Phenotype (%)” value [1]?
Answer: 71%

Question: What about the “Population Mitotic Cells (%)” value [1] of the same molecule?
Answer: 62%

Question: What about the “Population Normal (%)” value [1] of the same molecule?
Answer: 87%

Question: What about the “Population Pyknosed Nuclei (%)” value [1] of the same molecule?
Answer: 52%

Question: And the “Population Tubulin-Different-Phenotype (%)” value [1]?
Answer: 31%

Question: What about the “Total Cell Count” value [1] of the same molecule?
Answer: 310

Question: And the “Population Apoptotic (%)” value [2]?
Answer: 13%

Question: What about the “Population Fragmented Nuclei (%)” value [2] of the same molecule?
Answer: 7%

Question: And the “Population Healthy Nuclei (%)” value [2]?
Answer: 54%

Question: And the “Population Hoechst High Intensity Objects (%)” value [2]?
Answer: 4%

Question: And the “Population Membrane Permeable-Phenotype (%)” value [2]?
Answer: 8%

Question: What about the “Population Mitochondria Different-Phenotype (%)” value [2] of the same molecule?
Answer: 8%

Question: What about the “Population Mitotic Cells (%)” value [2] of the same molecule?
Answer: 86%

Question: What about the “Population Normal (%)” value [2] of the same molecule?
Answer: 95%

Question: And the “Population Pyknosed Nuclei (%)” value [2]?
Answer: 37%

Question: What about the “Population Tubulin-Different-Phenotype (%)” value [2] of the same molecule?
Answer: 14%

Question: What about the “Total Cell Count” value [2] of the same molecule?
Answer: 236

Question: What about the “Population Apoptotic (%)” value [3] of the same molecule?
Answer: 45%

Question: And the “Population Fragmented Nuclei (%)” value [3]?
Answer: 9%

Question: What about the “Population Healthy Nuclei (%)” value [3] of the same molecule?
Answer: 45%

Question: What about the “Population Hoechst High Intensity Objects (%)” value [3] of the same molecule?
Answer: 8%

Question: And the “Population Mitochondria Different-Phenotype (%)” value [3]?
Answer: 65%

Question: What about the “Population Mitotic Cells (%)” value [3] of the same molecule?
Answer: 54%

Question: What about the “Population Normal (%)” value [3] of the same molecule?
Answer: 91%

Question: What about the “Population Pyknosed Nuclei (%)” value [3] of the same molecule?
Answer: 44%

Question: And the “Population Tubulin-Different-Phenotype (%)” value [3]?
Answer: 5%

Question: And the “Total Cell Count” value [3]?
Answer: 370

Question: And the “Population Apoptotic (%)” value [4]?
Answer: 16%

Question: And the “Population Fragmented Nuclei (%)” value [4]?
Answer: 5%

Question: What about the “Population Healthy Nuclei (%)” value [4] of the same molecule?
Answer: 42%

Question: And the “Population Hoechst High Intensity Objects (%)” value [4]?
Answer: 3%

Question: What about the “Population Membrane Permeable-Phenotype (%)” value [4] of the same molecule?
Answer: 0%

Question: And the “Population Mitochondria Different-Phenotype (%)” value [4]?
Answer: 11%

Question: And the “Population Mitotic Cells (%)” value [4]?
Answer: 83%

Question: And the “Population Normal (%)” value [4]?
Answer: 96%

Question: And the “Population Pyknosed Nuclei (%)” value [4]?
Answer: 52%

Question: And the “Population Tubulin-Different-Phenotype (%)” value [4]?
Answer: 1%

Question: And the “Total Cell Count” value [4]?
Answer: 247

Question: And the “Population Apoptotic (%)” value [5]?
Answer: 45%

Question: What about the “Population Fragmented Nuclei (%)” value [5] of the same molecule?
Answer: 14%

Question: And the “Population Healthy Nuclei (%)” value [5]?
Answer: 32%

Question: What about the “Population Hoechst High Intensity Objects (%)” value [5] of the same molecule?
Answer: 10%

Question: What about the “Population Membrane Permeable-Phenotype (%)” value [5] of the same molecule?
Answer: 2%

Question: What about the “Population Mitochondria Different-Phenotype (%)” value [5] of the same molecule?
Answer: 47%

Question: And the “Population Mitotic Cells (%)” value [5]?
Answer: 54%

Question: And the “Population Normal (%)” value [5]?
Answer: 89%

Question: What about the “Population Pyknosed Nuclei (%)” value [5] of the same molecule?
Answer: 52%

Question: And the “Population Tubulin-Different-Phenotype (%)” value [5]?
Answer: 25%

Question: And the “Total Cell Count” value [5]?
Answer: 284

Question: What about the “Population Apoptotic (%)” value [6] of the same molecule?
Answer: 18%

Question: And the “Population Fragmented Nuclei (%)” value [6]?
Answer: 13%

Question: What about the “Population Healthy Nuclei (%)” value [6] of the same molecule?
Answer: 66%

Question: And the “Population Hoechst High Intensity Objects (%)” value [6]?
Answer: 3%

Question: And the “Population Membrane Permeable-Phenotype (%)” value [6]?
Answer: 8%

Question: And the “Population Mitochondria Different-Phenotype (%)” value [6]?
Answer: 10%

Question: What about the “Population Mitotic Cells (%)” value [6] of the same molecule?
Answer: 81%

Question: What about the “Population Normal (%)” value [6] of the same molecule?
Answer: 96%

Question: What about the “Population Pyknosed Nuclei (%)” value [6] of the same molecule?
Answer: 19%

Question: And the “Population Tubulin-Different-Phenotype (%)” value [6]?
Answer: 7%

Question: What about the “Total Cell Count” value [6] of the same molecule?
Answer: 255

Question: And the “Population Apoptotic (%)” value [7]?
Answer: 48%

Question: What about the “Population Fragmented Nuclei (%)” value [7] of the same molecule?
Answer: 11%

Question: And the “Population Healthy Nuclei (%)” value [7]?
Answer: 41%

Question: And the “Population Hoechst High Intensity Objects (%)” value [7]?
Answer: 9%

Question: What about the “Population Mitochondria Different-Phenotype (%)” value [7] of the same molecule?
Answer: 51%

Question: What about the “Population Mitotic Cells (%)” value [7] of the same molecule?
Answer: 51%

Question: And the “Population Normal (%)” value [7]?
Answer: 90%

Question: And the “Population Pyknosed Nuclei (%)” value [7]?
Answer: 46%

Question: What about the “Population Tubulin-Different-Phenotype (%)” value [7] of the same molecule?
Answer: 4%

Question: What about the “Total Cell Count” value [7] of the same molecule?
Answer: 375

Question: And the “Population Apoptotic (%)” value [8]?
Answer: 31%

Question: What about the “Population Fragmented Nuclei (%)” value [8] of the same molecule?
Answer: 6%

Question: And the “Population Healthy Nuclei (%)” value [8]?
Answer: 49%

Question: What about the “Population Hoechst High Intensity Objects (%)” value [8] of the same molecule?
Answer: 2%

Question: What about the “Population Membrane Permeable-Phenotype (%)” value [8] of the same molecule?
Answer: 0%

Question: What about the “Population Mitochondria Different-Phenotype (%)” value [8] of the same molecule?
Answer: 21%

Question: What about the “Population Mitotic Cells (%)” value [8] of the same molecule?
Answer: 68%

Question: What about the “Population Normal (%)” value [8] of the same molecule?
Answer: 97%

Question: What about the “Population Pyknosed Nuclei (%)” value [8] of the same molecule?
Answer: 44%

Question: What about the “Population Tubulin-Different-Phenotype (%)” value [8] of the same molecule?
Answer: 5%

Question: And the “Total Cell Count” value [8]?
Answer: 233

Question: And the “Population Apoptotic (%)” value [9]?
Answer: 48%

Question: What about the “Population Fragmented Nuclei (%)” value [9] of the same molecule?
Answer: 29%

Question: What about the “Population Healthy Nuclei (%)” value [9] of the same molecule?
Answer: 34%

Question: And the “Population Hoechst High Intensity Objects (%)” value [9]?
Answer: 9%

Question: And the “Population Membrane Permeable-Phenotype (%)” value [9]?
Answer: 1%

Question: And the “Population Mitochondria Different-Phenotype (%)” value [9]?
Answer: 24%

Question: And the “Population Mitotic Cells (%)” value [9]?
Answer: 51%

Question: What about the “Population Normal (%)” value [9] of the same molecule?
Answer: 90%

Question: And the “Population Pyknosed Nuclei (%)” value [9]?
Answer: 36%

Question: And the “Population Tubulin-Different-Phenotype (%)” value [9]?
Answer: 24%

Question: And the “Total Cell Count” value [9]?
Answer: 307

Question: And the “Population Apoptotic (%)” value [10]?
Answer: 28%

Question: And the “Population Fragmented Nuclei (%)” value [10]?
Answer: 25%

Question: And the “Population Healthy Nuclei (%)” value [10]?
Answer: 64%

Question: And the “Population Hoechst High Intensity Objects (%)” value [10]?
Answer: 2%

Question: And the “Population Membrane Permeable-Phenotype (%)” value [10]?
Answer: 8%

Question: And the “Population Mitochondria Different-Phenotype (%)” value [10]?
Answer: 4%

Question: And the “Population Mitotic Cells (%)” value [10]?
Answer: 71%

Question: What about the “Population Normal (%)” value [10] of the same molecule?
Answer: 97%

Question: What about the “Population Pyknosed Nuclei (%)” value [10] of the same molecule?
Answer: 10%

Question: What about the “Population Tubulin-Different-Phenotype (%)” value [10] of the same molecule?
Answer: 10%

Question: And the “Total Cell Count” value [10]?
Answer: 336

Question: And the “Population Apoptotic (%)” value [11]?
Answer: 60%

Question: What about the “Population Fragmented Nuclei (%)” value [11] of the same molecule?
Answer: 16%

Question: And the “Population Healthy Nuclei (%)” value [11]?
Answer: 34%

Question: What about the “Population Hoechst High Intensity Objects (%)” value [11] of the same molecule?
Answer: 9%

Question: What about the “Population Mitochondria Different-Phenotype (%)” value [11] of the same molecule?
Answer: 45%

Question: What about the “Population Mitotic Cells (%)” value [11] of the same molecule?
Answer: 39%

Question: And the “Population Normal (%)” value [11]?
Answer: 90%

Question: What about the “Population Pyknosed Nuclei (%)” value [11] of the same molecule?
Answer: 48%

Question: And the “Population Tubulin-Different-Phenotype (%)” value [11]?
Answer: 6%

Question: What about the “Total Cell Count” value [11] of the same molecule?
Answer: 330

Question: And the “Population Apoptotic (%)” value [12]?
Answer: 56%

Question: And the “Population Fragmented Nuclei (%)” value [12]?
Answer: 4%

Question: And the “Population Healthy Nuclei (%)” value [12]?
Answer: 47%

Question: What about the “Population Hoechst High Intensity Objects (%)” value [12] of the same molecule?
Answer: 3%

Question: What about the “Population Membrane Permeable-Phenotype (%)” value [12] of the same molecule?
Answer: 1%

Question: What about the “Population Mitochondria Different-Phenotype (%)” value [12] of the same molecule?
Answer: 10%

Question: What about the “Population Mitotic Cells (%)” value [12] of the same molecule?
Answer: 43%

Question: What about the “Population Normal (%)” value [12] of the same molecule?
Answer: 96%

Question: And the “Population Pyknosed Nuclei (%)” value [12]?
Answer: 47%

Question: What about the “Population Tubulin-Different-Phenotype (%)” value [12] of the same molecule?
Answer: 8%

Question: What about the “Total Cell Count” value [12] of the same molecule?
Answer: 219
